# High-throughput results: PubChem, several laboratories
# Hits are enriched below; roughly 2.4% of the tested compounds scored in any of these assays.
# HKDC1 inhibitor: HKDC1 (human) hexokinase inhibition | inhibition, % at 20 µM | Q2TB90 | recombinant HKDC1, G6PDH/diaphorase resazurin coupled fluorescence | 0.16% of 340,000 active;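 active = inhibition above about 35% when tested at 20 µM, limit read from the data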;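 note: plate controls were DMSO wells with enzyme for no effect and DMSO wells lacking enzyme for full effect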
#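 Assay system – recombinant HKDC1 (HK5) hexokinase enzyme, produced in-house · Input – HKDC1 at 5 µg/mL · Reagent – glucose plus 1 mM ATP as hexokinase substrates · Timing – 90 min reaction incubation at room temperature, dark · Measured by – G6PDH/diaphorase-coupled fluorescence, 1 mM NADP, 100 µM resazurin, 525/613 nm · Benchmarks – DMSO-enzyme wells negative, buffer-substituted wells positive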
# M18AAP inhibitor: PfM18AAP enzyme inhibition; recombinant PfM18AAP, H-Glu-NHMec fluorogenic cleavage; 1.2% of 290,000 active; AID 1822; inhibition, % at 7.35 µM;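 active = inhibition above the campaign mean inhibition over all tested compounds plus 3 SD, cut at about 28% in these data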;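 note: 0% = plate median of test compound wells and 100% = 2 mM ZnCl2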
# A3G deaminase: blocks human APOBEC3G single-stranded DNA deamination; Q9HC16; 0.28% of 330,000 active; inhibition, % at 20 µM; AID 493012; recombinant A3G, ssDNA deamination FAM/TAMRA fluorescence;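 active = inhibition of at least 40% at 20 µM, with no more than 30% in the related APOBEC3A deaminase screen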;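 note: plate controls were DMSO wells with A3G for no effect and wells lacking A3G enzyme for full effect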
# SUMO HTRF inh: SUMOylation inhibition; 0.36% of 290,000 active; HTRF SUMOylation assay, SAE1/SAE2 + UBC9, in vitro; P63279; AID 2006; inhibition, % at 35 µM; in the data active = inhibition above about 50%, passing the limit was not always enough
# Target sequence (P63279 whole entry, looked up): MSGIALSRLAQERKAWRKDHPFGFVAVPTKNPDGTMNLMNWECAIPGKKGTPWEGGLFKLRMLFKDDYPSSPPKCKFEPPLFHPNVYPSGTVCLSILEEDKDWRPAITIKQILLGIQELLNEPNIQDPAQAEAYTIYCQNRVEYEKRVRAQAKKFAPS
# A3A deaminase: human APOBEC3A DNA deaminase inhibition; recombinant A3A, FAM/TAMRA ssDNA deamination fluorescence; inhibition, % at 20 µM; P31941; 0.41% of 330,000 active;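 active = at least 40% inhibition at 20 µM here, with at most 30% in a related deaminase screen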;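 note: plate controls were A3A with DMSO for no effect and wells lacking A3A enzyme for full effect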
# Target sequence (P31941 whole entry, looked up): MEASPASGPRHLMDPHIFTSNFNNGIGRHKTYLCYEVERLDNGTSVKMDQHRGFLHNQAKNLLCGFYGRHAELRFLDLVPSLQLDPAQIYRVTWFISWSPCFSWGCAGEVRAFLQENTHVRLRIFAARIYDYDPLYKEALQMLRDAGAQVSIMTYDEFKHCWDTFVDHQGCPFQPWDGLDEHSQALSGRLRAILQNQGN
# PfG6PD inh: PfG6PD (Plasmodium falciparum) enzyme inhibition; inhibition, % at 20 µM; PfGluPho enzyme, NADPH resazurin-diaphorase fluorescence; AID 504690; 0.78% of 350,000 active;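 active = inhibition reaching at least a set limit at 20 µM in the primary screen, cut at about 59% in these data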;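 note: 0% = DMSO wells with substrate and 100% = DMSO wells lacking glucose-6-phosphate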
# A3G conf: confirmation of human APOBEC3G DNA deaminase inhibitors; shares compounds with A3G deaminase; recombinant A3G ssDNA deaminase, UDG/FAM-TAMRA fluorescence; inhibition, % at 20 µM; 72% of 890 active; AID 493152;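 active = inhibition reaching a set limit in any replicate at 20 µM, the limit being 80% of the first screen's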
# UDG ctr A3G: E. coli UDG inhibition in APOBEC3G counter-screen | shares compounds with A3G deaminase | UDG counterscreen, FAM/TAMRA oligo fluorescence | inhibition, % at 20 µM | 710 tested, under 10 active | AID 504715;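 active = compounds giving 40% or more inhibition at 20 µM in any one of the three replicates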;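 note: plate controls were DMSO wells with UDG and oligo for no effect and DMSO wells lacking both for full effect; inhibitors lower the FAM signal released by uracil excision and alkaline cleavage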
# Numbers without * were called inactive; x = not tested or not shown; ! = not active in a repeat.
SMILES,HKDC1 inhibitor,M18AAP inhibitor,A3G deaminase,SUMO HTRF inh,A3A deaminase,PfG6PD inh,A3G conf,UDG ctr A3G
C=C(C)C(=O)Nc1cccc(C2=NOC3(C2)C[C@@H](C(N)=O)N(C(=O)c2ccc(OC)cc2)C3)c1 (stereo partly specified),-4,x,81*,3,24,22,100*,x
CCOc1ccccc1NC(=O)C(C)N1C(=O)c2ccccc2S1(=O)=O (stereo unspecified),3,x,-6,x,-2,-3,x,x
N#Cc1c(N)sc(=S)c2c1CCCC2,4,8,47*,0,24,44,25,x
CC1(C)O[C@@H]2[C@H](O1)[C@@H](COS(=O)(=O)O)O[C@H]2n1c(=S)[nH]c2c(=O)[nH]c(N)nc21,-8,x,49*,x,-2,56,74*,-2
O=C(O)c1ccc(-n2c(-c3ccc(Br)cc3)n[nH]c2=S)cc1,-4,7,44*,-5,-6,27,65*,-2
CC1(CCc2ccccc2)NC(=S)N(c2ccc(Cl)cc2)N1 (stereo unspecified),-2,3,57*,3,1,-1,12,x
CC(=O)C1=C(S(=O)(=O)c2ccc(C)cc2)CS(=O)(=O)C1,-6,-19,61*,10,2,41,78*,-4
O=C(NNC(=O)c1ccccc1-c1ccccc1C(=O)O)c1cccc([N+](=O)[O-])c1,12,2,-4,8,1,-26,x,x
O=C(COC(=O)CSc1ccc([N+](=O)[O-])cc1)NCCc1ccccc1,3,x,-2,x,0,17,x,x
Cc1c(C)n(C(=O)CSc2nncn2C)c2ccccc12,-8,1,-5,11,1,6,x,x
CN1CCN(C(=O)c2ccc3c(c2)N(Cc2ccc(Cl)cc2)C(=O)c2ccccc2S3=O)CC1 (stereo unspecified),7,-7,2,0,0,-5,x,x
CCN(CCCNC(=O)c1[nH]c(C)c(C(C)=O)c1C)c1cccc(C)c1,1,5,-6,-24,-4,19,x,x
CCN(CC)CCn1c2ccccc2c2n[nH]c(=S)nc21,1,22,58*,10,-4,64*,78*,2
Cc1nc(CNC(=O)C2CCC(=O)N(CCc3ccc(Cl)cc3)C2)sc1C (stereo unspecified),-2,3,-5,18,-4,-2,x,x
CCOCCCN1CN(Cc2ccco2)CNC1=S,4,1,8,94,3,-1,x,x
CS(=O)(=O)C1=NN2C(=N)/C(=C\c3ccc(OC(=O)c4ccco4)cc3)C(=O)N=C2S1,14,-7,62*,17,0,-17,-1,-6
CC(Oc1ccc2c3c(c(=O)oc2c1)CCCC3)C(=O)NCCN1CCOCC1 (stereo unspecified),-5,1,73*,13,-4,12,-2,1
CN(Cc1ccccc1)C(=O)c1ccc(NC(=O)Cc2ccc(NC(=O)C3CCCN(C(=O)C4CCCCC4)C3)cc2)cc1 (stereo unspecified),0,x,x,x,x,-25,x,x
CCN(CC)C(=O)c1[nH]cnc1C(=O)N[C@@H](CC(C)C)C(=O)OC(C)(C)C,-5,5,10,-3,0,-4,x,x
Nn1c(Cc2ccc(Br)cc2)n[nH]c1=S,-6,19,51*,8,-4,58,80*,-3
Cc1cc(C)c2[nH]c(=O)c(C(c3nnnn3Cc3ccc4c(c3)OCO4)N3CCC(C)CC3)cc2c1 (stereo unspecified),9,11,-6,13,-7,15,x,x
Cc1ccc(-n2c(C)cc(-c3csc(N)n3)c2C)cc1,-16,18,-2,40,3,20,x,x
O=C(N/N=C/c1cccc(OC2CSC2)c1)c1ccccc1O,-5,1,73*,3,-4,-21,-8,-4
CCCCCCNC(=O)N[C@H](C(=O)NCCC[C@H]1CN2C(=NC[C@H]2C)N1CCC(c1ccccc1)c1ccccc1)C(C)O (stereo partly specified),x,x,78*,-30,4,x,73*,x
CN(C)c1ccc(/C=N/NC(=S)NCc2ccco2)cc1,-3,16,-2,-3,-1,0,x,x
